What was measured:
[1] = organism: Canis familiaris; experiment: Cardiac slowing index was measured for potency and efficacy; assay type: functional, Canis lupus familiaris
Summary of the method: (§1)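 Triazine tachycardia in conscious dogs: carotid artery and jugular vein catheterized with heparinized saline; 18 h after surgery, triazine vasodilator U20388 12 mg/kg po; about 1 h later, dog in sling with arterial pressure and ECG monitored. Test agent infused iv at 0.8 (mg/kg)/min to 30 mg/kg total. D50 = dose giving 50% of maximal slowing in that animal; ΔHR50 = heart-rate change at D50; CS index = %ΔHR50/D50.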

[2] = test system: Canis familiaris; experiment: Dose required to achieve 50 % of maximal cardiac slowing in triazine tachycardia test in conscious dog; assay type: functional, Canis lupus familiaris; summary of the method: as §1
[3] = organism: Canis familiaris; experiment: Relative activity (fraction of the most active compound 24) was determined; assay type: functional, Canis lupus familiaris
[4] = test system: Canis familiaris; experiment: Change in heart rate at the above D50 dose in conscious dogs; assay type: functional, Canis lupus familiaris; summary of the method: as §1
[5] = organism: Canis familiaris; experiment: Percent decrease from initial heart rate (percent delta HR50/HR0 x 100) in dogs; assay type: functional, Canis lupus familiaris; summary of the method: as §1
[6] = test system: Canis familiaris; experiment: Myocardial depression in anesthetized, ganglion-blocked dog; Moderate activity.
[7] = test system: Canis familiaris; experiment: Evaluated for the myocardial depression rating which is barely observable for the given compound in anesthetized, ganglion-blocked dog
[8] = test system: Canis familiaris; experiment: Evaluated for the myocardial depression rating which is none for the given compound in anesthetized, ganglion-blocked dog
[9] = test system: Canis familiaris; experiment: Evaluated for the myocardial depression rating which is severe for the given compound in anesthetized, ganglion-blocked dog
[10] = test system: Canis familiaris; experiment: Evaluated for the heart rate at dose 2.5 mg/kg in 4 animals by glucagon-induced tachycardia test; assay type: functional, Canis lupus familiaris
[11] = test system: Canis familiaris; experiment: Evaluated for the heart rate at dose 2.5 mg/kg in 4 animals by poldine tachycardia test; assay type: functional, Canis lupus familiaris
Summary of the method: (§2)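 Poldine tachycardia: dogs prepared surgically as in the triazine method; poldine methyl sulfate 0.5 mg/kg iv, then 30 min later test agent in increasing doses (0.5/1.0/2.5 mg/kg) at 30-min intervals; read-out is the maximum percent decrease in heart rate at each dose.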

[12] = test system: Canis familiaris; experiment: Evaluated for the heart rate at dose 0.5 mg/kg in 4 animals by poldine tachycardia test; assay type: functional, Canis lupus familiaris; summary of the method: as §2
[13] = test system: Canis familiaris; experiment: Evaluated for the heart rate at dose 1.0 mg/kg in 4 animals by aminophylline-induced sinus tachycardia test; assay type: functional, Canis lupus familiaris
[14] = test system: Canis familiaris; experiment: Evaluated for the heart rate at dose 1.0 mg/kg in 4 animals by glucagon-induced tachycardia test; assay type: functional, Canis lupus familiaris
[15] = test system: Canis familiaris; experiment: Evaluated for the heart rate at dose 5.0 mg/kg in 4 animals by aminophylline-induced sinus tachycardia test; assay type: functional, Canis lupus familiaris
[16] = test system: Canis familiaris; experiment: Evaluated for the heart rate at dose 2.5 mg/kg in 4 animals by aminophylline-induced sinus tachycardia test; assay type: functional, Canis lupus familiaris
[17] = test system: Canis familiaris; experiment: Evaluated for the heart rate at dose 1.0 mg/kg in 4 animals by poldine tachycardia test; assay type: functional, Canis lupus familiaris; summary of the method: as §2
[18] = test system: Canis familiaris; experiment: Myocardial depression rating in anesthetized, ganglion-blocked dog; Weak activity.
[19] = test system: Canis familiaris; experiment: Evaluated for the heart rate at dose 5.0 mg/kg in 4 animals by glucagon-induced tachycardia test; assay type: functional, Canis lupus familiaris
[20] = test system: Canis familiaris; experiment: Evaluated for the heart rate at dose 2.5 mg/kg in 6 animals by aminophylline-induced sinus tachycardia test; assay type: functional, Canis lupus familiaris
[21] = test system: Canis familiaris; experiment: Evaluated for the heart rate at dose 5.0 mg/kg in 6 animals by aminophylline-induced sinus tachycardia test; assay type: functional, Canis lupus familiaris
[22] = test system: Canis familiaris; experiment: Evaluated for the heart rate at dose 1.0 mg/kg in 6 animals by aminophylline-induced sinus tachycardia test; assay type: functional, Canis lupus familiaris

| Compound | CS index [1] | D50 [2] [mg/kg] | Relative activity [3] | Delta HR50 [4] [beats min-1] | Delta HR50 [5] [%] | MD [6] | also measured |
| --- | --- | --- | --- | --- | --- | --- | --- |
| COCCn1cc(SCC/N=C2\CCCN2C)c2ccccc21 | 11.7 | 1.5 | 0.37 | -33 | 17.6 | 2.5 | – |
| CCn1cc(SCCCC/N=C2\CCCN2C)c2ccccc21 | 22.8 | 0.7 | 0.71 | -33 | 16 | 3.5 | – |
| CCCn1cc(SCC/N=C2\CCCN2C)c2ccccc21 | 16.1 | 1.7 | 0.5 | -60 | 27.4 | – | MD [7]: 1 |
| CCn1cc(CC/N=C2/CCCN2C)c2ccccc21 | 25.2 | 0.8 | 0.79 | -48 | 20.2 | – | MD [8]: 0 |
| CCCc1[nH]c2ccccc2c1SCC/N=C1\CCCN1C | 3.7 | 7.9 | 0.11 | -62 | 29 | – | MD [9]: 4 |
| Cc1[nH]c2ccccc2c1SCC/N=C1\CCCCN1C | 7.1 | 2 | 0.22 | -24 | 14.3 | 3 | – |
| CC(C)n1cc(SCC/N=C2\CCCN2C)c2ccccc21 | 19.1 | 1 | 0.6 | -31 | 19.1 | – | Max decrease in heart rate [10]: 39%; Max decrease in heart rate [11]: 55%; Max decrease in heart rate [12]: 15%; Max decrease in heart rate [13]: 16%; Max decrease in heart rate [14]: 23%; Max decrease in heart rate [15]: 47%; Max decrease in heart rate [16]: 33%; Max decrease in heart rate [17]: 38%; MD [18]: 2 |
| Cc1[nH]c2ccc(Cl)cc2c1SCC/N=C1\CCCN1C | 7.5 | 2.3 | 0.23 | -33 | 17.2 | 3 | – |
| CN1CCN=C1NCCCCSc1c[nH]c2ccccc12 | 0.8 | 12.6 | 0.03 | -27 | 10.5 | – | MD [8]: 0 |
| CCCc1[nH]c2ccccc2c1SCCNC1=NCCN1C | 6.3 | 2.1 | 0.2 | -27 | 13.2 | – | MD [9]: 4 |
| Cc1c(SCC/N=C2\CCCN2C)c2ccccc2n1C | 13.9 | 0.9 | 0.43 | -21 | 12.5 | 3.5 | – |
| CN1CCCC1=NCCCCc1c[nH]c2ccccc12 | 3.1 | 6.1 | 0.11 | -50 | 19 | – | MD [8]: 0 |
| CN1CCC/C1=N\CCSc1c[nH]c2ccccc12 | 8.2 | 2.5 | 0.26 | -40 | 20.4 | 3 | Max decrease in heart rate [10]: 20%; Max decrease in heart rate [11]: 33%; Max decrease in heart rate [12]: 9%; Max decrease in heart rate [13]: 10%; Max decrease in heart rate [14]: 6%; Max decrease in heart rate [15]: 39%; Max decrease in heart rate [19]: 28%; Max decrease in heart rate [16]: 22%; Max decrease in heart rate [17]: 22% |
| CN1CCC/C1=N\CCC1CNc2ccccc21 (stereo not given) | 3.5 | 3.5 | 0.13 | -27 | 12.2 | – | MD [7]: 1 |
| CN1CCC/C1=N\CCSc1cn(C)c2ccccc12 | 16.8 | 1.2 | 0.52 | -30 | 20.2 | – | Max decrease in heart rate [10]: 34%; Max decrease in heart rate [11]: 47%; Max decrease in heart rate [12]: 24%; Max decrease in heart rate [14]: 13%; Max decrease in heart rate [20]: 32%; Max decrease in heart rate [19]: 53%; Max decrease in heart rate [21]: 39%; Max decrease in heart rate [22]: 22%; Max decrease in heart rate [17]: 33%; MD [18]: 2 |
| COc1ccc(CC/N=C2/CCCN2C)cc1OC [MIXIDINE] | 5.9 | 3.3 | 0.18 | -34 | 19.6 | – | Max decrease in heart rate [10]: 16%; Max decrease in heart rate [11]: 35%; Max decrease in heart rate [12]: 12%; Max decrease in heart rate [20]: 25%; Max decrease in heart rate [19]: 28%; Max decrease in heart rate [21]: 33%; Max decrease in heart rate [22]: 6%; Max decrease in heart rate [17]: 24%; MD [7]: 1 |
